Measurements pooled from the literature.
Target: Dual specificity mitogen-activated protein kinase kinase 6 (MAP2K6, Homo sapiens, UniProt P52564)
Sequence (P52564 1-334, as in one of the studies): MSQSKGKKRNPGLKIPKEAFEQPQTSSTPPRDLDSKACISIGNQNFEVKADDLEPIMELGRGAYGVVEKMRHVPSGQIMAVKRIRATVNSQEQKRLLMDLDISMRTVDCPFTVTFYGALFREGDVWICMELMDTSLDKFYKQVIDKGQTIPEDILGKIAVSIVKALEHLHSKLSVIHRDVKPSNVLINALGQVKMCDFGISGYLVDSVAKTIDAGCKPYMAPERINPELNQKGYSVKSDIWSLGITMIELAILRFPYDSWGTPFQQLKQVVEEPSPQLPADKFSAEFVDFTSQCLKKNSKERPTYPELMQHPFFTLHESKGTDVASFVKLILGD

N[C@@H]1CCN(c2nccc(-c3cnn4ncccc34)n2)C1
remaining binding (binding; 1 µM): 100%

O=C(NCCCN1CCOCC1)c1ccc(Nc2ncc(Cl)c(-c3ccc(Cl)s3)n2)cc1
remaining binding (binding; competition with immobilised ligand; 1 µM): 87%

F[C@@H]1CCN(c2nccc(-c3cnn4ncccc34)n2)C1
remaining binding (binding; 1 µM): 100%

C[C@H](NC(=O)c1cnc2n1[C@](C)(Cc1ccc(C#N)cc1)C(=O)N2c1cc(Cl)c(F)c(Cl)c1)C(=O)NC1(c2ccccn2)CC1
remaining binding (cell-free assay; competition with immobilised ligand; 1 µM): 80%

O=C(NCCCN1CCOCC1)c1ccc(Nc2nccc(-c3cc4ccccc4s3)n2)cc1
remaining binding (binding; competition with immobilised ligand; 1 µM): 76%

C[C@H](c1ccnc(Nc2nc3ccc(-c4cc(N(C)C)ncn4)cc3[nH]2)c1)N1CCN(C(=O)CC(F)(F)F)CC1
remaining binding (cell-free assay; competition with immobilised ligand; 0.1 µM): 96%

COc1cnc(Nc2cccc(S(N)(=O)=O)c2)nc1N1CCN(c2ccccc2)CC1
remaining binding (binding; competition with immobilised ligand; 1 µM): 100%

CC(=O)C1=C(C)N(c2cccc(C(F)(F)F)c2)C(=O)N[C@@H]1c1ccc(C#N)nc1
remaining binding (cell-free assay; competition with immobilised ligand; 1 µM): 94.6%

c1cnn2ncc(-c3ccnc(N4CCC45COC5)n3)c2c1
remaining binding (binding; 1 µM): 100%

COc1ncc2cc3ccccc3nc2c1C#N
remaining binding (cell-free assay; competition with immobilised ligand; 5 µM): 100%

CC1CCCN1c1nccc(-c2cnn3ncccc23)n1 (stereo not drawn)
remaining binding (binding; 1 µM): 100%

Nc1ncc2c(n1)-c1c([nH]c3ccc(C#CC4CC4)cc13)CCCC2
remaining binding (binding; competition with immobilised ligand; 1 µM): 100%

C[C@@H](c1ccc(-n2cnc3c(N)ncnc32)cc1)N1CCc2nn(C)c(Cc3ccccc3)c2C1=O
remaining binding (binding; competition with immobilised ligand; 0.1 µM): 90%

CN(C)c1nccc(-c2cnc3ncccn23)n1
remaining binding (binding; 1 µM): 99%

Cc1c(C(=O)O)cc(-c2ccc(C3CCNCC3)cc2)c2ccc(-c3ccc(C(F)(F)F)cc3)cc12
remaining binding (binding; competition with immobilised ligand; 1 µM): 100%

Cc1cnn2ncc(-c3ccnc(N(C)C)n3)c2c1
remaining binding (binding; 1 µM): 100%

Cn1nc(C(F)(F)F)cc1-c1cnc(N2CCc3cc(S(=O)(=O)Nc4c(F)cc(Cl)cc4F)cc(N4CCCC4=O)c32)nc1
remaining binding (cell-free assay; competition with immobilised ligand; 1 µM): 100%

O=C(c1ccc(Nc2ncc(Cl)c(-c3cc4ccccc4s3)n2)cc1)N1CCC(N2CCCC2)CC1
remaining binding (binding; competition with immobilised ligand; 1 µM): 37%

CNC(=O)Nc1ccc2c(c1)CC[C@@]21OC(=O)N(CC(=O)N(Cc2ccc(F)cc2)[C@@H](C)C(F)(F)F)C1=O
remaining binding (cell-free assay; competition with immobilised ligand; 1 µM): 100%

C[C@@H]1CCN(c2nccc(-c3cnn4ncccc34)n2)C1
remaining binding (binding; 1 µM): 100%

CNC(=O)[C@@]12C[C@@H]1[C@@H](n1cnc3c(NC)nc(C#Cc4ccc(Cl)s4)nc31)[C@H](O)[C@@H]2O
remaining binding (binding; competition with immobilised ligand; 10 µM): 17%

c1cncc(-c2cccc(Nc3nccc(NC4CCCCC4)n3)c2)c1
remaining binding (binding; competition with immobilised ligand; 10 µM): 79%

O=C(Nc1c[nH]nc1C(=O)NC1CCNCC1)c1cc(F)cc(F)c1
remaining binding (binding; competition with immobilised ligand; 1 µM): 100%

Nc1cnc(N2CCc3cc(S(=O)(=O)Nc4c(F)cc(Cl)cc4F)cc(N4CCCC4=O)c32)nc1
remaining binding (cell-free assay; competition with immobilised ligand; 1 µM): 71%
